# “Also recorded” adds a separate entry of the source. Read-outs that look alike come from different tables or passages of the source.
# What was measured:
# [1] = type: in vivo, human; conditions: for Ae(0–last), cumulative amount excreted in urine / fe(0–last), fraction of dose excreted unchanged in urine: day 10; for Vd/F / half-life / CL renal: human, po; for Vd/F / half-life: plasma; for Ae(0–last), cumulative amount excreted in urine / fe(0–last), fraction of dose excreted unchanged in urine / CL renal: urine
# In short: (§1)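 Healthy males aged 18–50 y, randomized 3:1 to active or placebo (single-blind). Oral suspension given once daily each morning after a ≥10 h fast for 10 days: Japanese cohorts 2.5, 5 or 10 mg, Chinese cohort 5 mg. K2EDTA blood drawn pre-dose and 0.25–12 h post-dose on days 1 and 10, plus 24–336 h. Urine pooled 0–3, 3–6, 6–9, 9–12 and 12–24 h on day 10. Plasma spun 1500g, 4 °C, 10 min; samples stored at −50 to −90 °C.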
# [2] = type: in vivo, human
# In short: as §1
# [3] = Safety and tolerability in healthy Japanese volunteers; type: in vivo, human; conditions: for Any AE / Any AE leading to discontinuation / Any SAE / Any possibly related AE / Death / Maculopapular rash: Japanese
# In short: (§2)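 Safety assessed at every visit in all randomized participants given ≥1 dose of drug or placebo (oral suspension once daily for 10 days, 3:1 randomization). Covered AE and SAE incidence and severity, vital signs, ECGs, laboratory tests and skin rash. Participants resided on site from day −1 to day 12, with visits on days 14, 16, 20 and 24. Rash graded by CTCAE; relatedness judged by the investigator.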
# [4] = Safety and tolerability in healthy Chinese volunteers; type: in vivo, human; conditions: 5 mg once daily for 10 days, n = 6
# In short: as §2
# [5] = Pharmacokinetics, Japanese and Chinese participants together or compared; type: in vivo, human
# In short: as §1
# [6] = Safety and tolerability, Japanese and Chinese participants together; type: in vivo, human
# In short: as §2
# [7] = Stability of frozen plasma and urine pharmacokinetic samples; set-up: species or system human; conditions: stored frozen at − 50 to − 90 °C
# [8] = cited from earlier work; for mean CL/F on the last study day: mainly white and Black/African American participants
# [9] = SAD study 5–405 mg; cited from earlier work
# [10] = human plasma; cited from earlier work
# [11] = Japanese, 2.5 mg oral once daily, n = 6
# [12] = Japanese, 5 mg oral once daily, n = 5
# [13] = Japanese, 10 mg oral once daily, n = 3
# [14] = Chinese, 5 mg oral once daily, day 10, n = 5, urine
# [15] = 2.5 mg once daily for 10 days, n = 6
# [16] = 5 mg once daily for 10 days, n = 6
# [17] = 10 mg once daily for 10 days, n = 6
# [18] = total mitiperstat 2.5, 5 or 10 mg, n = 18
smiles,measurement,setting,value
C[C@@H](N)c1cc(Cl)ccc1Cn1c(=S)[nH]c(=O)c2[nH]ccc21 [Mitiperstat],"Ae(0–last), cumulative amount excreted in urine",[1]; [11],1.20 (0.29) mg
same,"fe(0–last), fraction of dose excreted unchanged in urine",[1]; [11],47.94 (11.55) %
same,"Ae(0–last), cumulative amount excreted in urine",[1]; [12],2.56 (0.72) mg
same,"fe(0–last), fraction of dose excreted unchanged in urine",[1]; [12],51.14 (14.31) %
same,"Ae(0–last), cumulative amount excreted in urine",[1]; [13],6.29 (1.77) mg
same,"fe(0–last), fraction of dose excreted unchanged in urine",[1]; [13],62.94 (17.71) %
same,"dose proportionality of exposure (AUC, Ctrough and Cmax)","[1]; Japanese, 2.5–10 mg range",dose proportional; also recorded: increased proportionally with dose
same,Vd/F,[1]; 2.5 mg,2300 L
same,half-life,[1]; 2.5 mg,50.2 h
same,Vd/F,[1]; 5 mg,2170 L
same,half-life,[1]; 5 mg,57.8 h
same,Vd/F,[1]; 10 mg,2250 L
same,half-life,[1]; 10 mg,56.4 h
same,CL renal,[1]; 2.5 mg,248 mL/min
same,CL renal,[1]; 5 mg,215 mL/min
same,CL renal,[1]; 10 mg,282 mL/min
same,"Ae(0–last), cumulative amount excreted in urine",[2]; [14],2.48 (0.53) mg
same,"fe(0–last), fraction of dose excreted unchanged in urine",[2]; [14],49.59 (10.62) %
same,Vd/F,"[2]; human, plasma, po, 5 mg",1960 L
same,half-life,"[2]; human, plasma, po, 5 mg",55.4 h
same,CL renal,"[2]; human, urine, po, 5 mg",200 mL/min
same,Any AE,[3]; [15],1 (16.7) n (%)
same,Any AE leading to discontinuation,[3]; [15],0 (0.0) n (%)
same,Any SAE,[3]; [15],0 (0.0) n (%)
same,Any possibly related AE,[3]; [15],0 (0.0) n (%)
same,Death,[3]; [15],0 (0.0) n (%)
same,Maculopapular rash,[3]; [15],0 (0.0) n (%)
same,Any AE,[3]; [16],2 (33.3) n (%)
same,Any AE leading to discontinuation,[3]; [16],1 (16.7) n (%)
same,Any SAE,[3]; [16],0 (0.0) n (%)
same,Any possibly related AE,[3]; [16],1 (16.7) n (%)
same,Death,[3]; [16],0 (0.0) n (%)
same,Maculopapular rash,[3]; [16],1 (16.7) n (%)
same,Any AE,[3]; [17],4 (66.7) n (%)
same,Any AE leading to discontinuation,[3]; [17],3 (50.0) n (%)
same,Any SAE,[3]; [17],0 (0.0) n (%)
same,Any possibly related AE,[3]; [17],3 (50.0) n (%)
same,Death,[3]; [17],0 (0.0) n (%)
same,Maculopapular rash,[3]; [17],3 (50.0) n (%)
same,Any AE,[3]; [18],7 (38.9) n (%)
same,Any AE leading to discontinuation,[3]; [18],4 (22.2) n (%)
same,Any SAE,[3]; [18],0 (0.0) n (%)
same,Any possibly related AE,[3]; [18],4 (22.2) n (%)
same,Death,[3]; [18],0 (0.0) n (%)
same,Maculopapular rash,[3]; [18],4 (22.2) n (%)
same,day of rash occurrence,[3]; Participant receiving 5 mg,4 days
same,Any AE,[4],2 (33.3) n (%)
same,Any AE leading to discontinuation,[4],1 (16.7) n (%)
same,Any SAE,[4],0 (0.0) n (%)
same,Any possibly related AE,[4],2 (33.3) n (%)
same,Death,[4],0 (0.0) n (%)
same,Maculopapular rash,[4],1 (16.7) n (%)
same,mean CL/F on the last study day,[5]; Japanese and Chinese cohorts receiving 5 mg,25.3 L/h
same,time to steady state,"[5]; Japanese and Chinese, once-daily oral dosing",≤ 10 days
same,time to steady state by visual interpretation,"[5]; Japanese and Chinese, trough concentrations",approximately 7 days
same,renal clearance as share of apparent total clearance,[5]; both Japanese and Chinese participants,approximately 50%
same,median time to Cmax,"[5]; day 10, Japanese and Chinese, range of group medians",1.02 to 2.00 h
same,half-life,"[5]; human, plasma, po",50.2 to 57.8 h
same,"laboratory results, vital signs or electrocardiograms","[6]; Japanese and Chinese, 2.5–10 mg once daily for 10 days",No clinically significant trends or shifts from baseline
same,time to resolution of rash,[6]; all cases of rash,≤ 1 month
same,day of rash occurrence,[6]; the other four participants who experienced rash,9 days
same,"adverse events of rash of moderate intensity (maculopapular rash, CTCAE grade 2)","[6]; three Japanese 10 mg, one Chinese 5 mg",Four
same,known stability period of study samples,[7]; plasma,438 days
same,known stability period of study samples,[7]; urine,439 days
same,dose proportionality of AUC and Cmax,"[8]; MAD study 5–45 mg, last day of dosing",approximately proportional to dose
same,time to Cmax,[8]; healthy participants,approximately 1 h
same,mean CL/F on the last study day,[8]; 5 mg,22.8 L/h
same,mean CL/F on the last study day,[8]; 10 mg,20.6 L/h
same,dose proportionality of exposure (average AUC),[9],increased proportionally with mitiperstat dose
same,share of drug-related exposure in plasma,[10],approximately 7%
